Molecules are shown by their SMILES.

The subject of the first test is Klebsiella aerogenes. The experiment in a line: Inhibitory activity against ATCC 13048 strain(Enterobacter aerogenes) in the presence of Norfloxacin and fluoroquinolone at a concentration of 16 ug/mL. It is filed as functional. An outline of the steps: (§1)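 Checkerboard microtitration MIC with fluoroquinolone plus test compound against E. aerogenes ATCC 13048 or its p9 derivative carrying plasmid-borne E. coli marA. Bacteria were grown in Luria-Bertani or Mueller-Hinton broth at 37 °C, with 15 µg/mL tetracycline for p9. Wells were inoculated at 10^5 cells/mL and growth was scored visually after 18 h at 37 °C. Values are means of two independent experiments.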
As for `Cc1cc(OCCN(C)C)c2cc3c(OCCN(C)C)cc(C)nc3c(C)c2n1`, the minimal inhibitory concentration (MIC) – broadly, the smallest concentration in the dilution series that meets the test's criterion for growth inhibition – was 0.1 mg/L.

In a further test the test system is Klebsiella aerogenes. Kind of test: Inhibitory activity against Enterobacter aerogenes-3 istrainn the presence of ciprofloxacin and fluoroquinolone at 128 ug/mL. It is filed as functional. The method in brief:
(§2)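 Compound ranged 8–128 µg/mL, combined with norfloxacin at 16–128 µg/mL or ciprofloxacin at 4–64 µg/mL (final). Cells were grown in LB or MH broth at 37 °C and wells inoculated at 10^5 cells/mL. After 18 h at 37 °C growth was read visually. Values are means of two independent experiments.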
As to `Cc1cc(OCCN2CCCCC2)c2cc3c(OCCN4CCCCC4)cc(C)nc3c(C)c2n1`, the MIC turned out to be 32 mg/L.
Same read-out and setting: the same measure for `Cc1cc(OCCCN(C)C)c2cc3c(OCCCN(C)C)cc(C)nc3c(C)c2n1`: 32 mg/L; for `Cc1cc(SCCN(C)C)c2cc3c(SCCN(C)C)cc(C)nc3c(C)c2n1`: 4 mg/L.

For a further test, the system named is Klebsiella aerogenes. Kind of test: Inhibitory activity against p9- (derivative of ATCC )13048 strain(Enterobacter aerogenes) in the presence of Norfloxacin and fluoroquinolone at 16 ug/mL. It is filed as functional. The method in brief: as §1
As to `CCN(CC)CCSc1cc(C)nc2c(C)c3nc(C)cc(SCCN(CC)CC)c3cc12`, the minimum inhibitory concentration (MIC) came out at 1 mg/L.
The same measure, in the same setting: the same measure for `Cc1cc(OCCN2CCCCC2)c2cc3c(OCCN4CCCCC4)cc(C)nc3c(C)c2n1`: 1 mg/L.
Take `Cc1cc(OCCCN(C)C)c2cc3c(OCCCN(C)C)cc(C)nc3c(C)c2n1`: the MIC came to 1 mg/L.
On the same count and under the same terms, the same measure for `Cc1cc(OCCN(C)C)c2cc3c(OCCN(C)C)cc(C)nc3c(C)c2n1`: 1 mg/L; for `Cc1cc(OCCN2CCOCC2)c2cc3c(OCCN4CCOCC4)cc(C)nc3c(C)c2n1`: 2 mg/L; for `Cc1cc(SCCN(C)C)c2cc3c(SCCN(C)C)cc(C)nc3c(C)c2n1`: 0.25 mg/L.
Same read-out and setting: to `Cc1cc(SCCn2cccc2)c2cc3c(SCCn4cccc4)cc(C)nc3c(C)c2n1` belongs 0.5 mg/L.
On to `Cc1cc(SCCN2CCCCC2)c2cc3c(SCCN4CCCCC4)cc(C)nc3c(C)c2n1`, for which the minimum inhibitory concentration (MIC) was 2 mg/L.
Same read-out and setting: to `O=C(O)c1cn(C2CC2)c2cc(N3CCNCC3)c(F)cc2c1=O` [CIPROFLOXACIN] belongs 32 mg/L; to `CCn1cc(C(=O)O)c(=O)c2cc(F)c(N3CCNCC3)cc21` [NORFLOXACIN], 128 mg/L.

In the next test the test system is Klebsiella aerogenes. The experiment in a line: Inhibitory activity against p9- (derivative of ATCC )13048 strain(Enterobacter aerogenes) in the presence of Norfloxacin and luoroquinolone at 16 ug/mL. Format: functional. The method in brief: as §1
Turning to `Cc1cc(OCCN(C(C)C)C(C)C)c2cc3c(OCCN(C(C)C)C(C)C)cc(C)nc3c(C)c2n1`, the MIC amounted to 2 mg/L.

Another test concerns Klebsiella aerogenes. The experiment in a line: Inhibitory activity against ATCC 13048 strain(Enterobacter aerogenes) in the presence of ciprofloxacin fluoroquinolone at 32 ug/mL. It is filed as functional. The method in brief: as §1
In the case of `Cc1cc(SCCN(C)C)c2cc3c(SCCN(C)C)cc(C)nc3c(C)c2n1`, the minimal inhibitory concentration (MIC) turned out to be 0.1 mg/L.

For another test, the system named is Klebsiella aerogenes. Kind of test: Inhibitory activity against ATCC 13048 strain(Enterobacter aerogenes) in the presence of Norfloxacin and fluoroquinolone at 32 ug/mL. It is filed as functional. The method in brief:
as §1
With `Cc1cc(SCCN(C)C)c2cc3c(SCCN(C)C)cc(C)nc3c(C)c2n1`, the MIC was determined as 0.25 mg/L.

Another test deals with Klebsiella aerogenes. The experiment in a line: Inhibitory activity against ATCC 13048 strain(Enterobacter aerogenes) in the presence of Norfloxacin and fluoroquinolone at 16 ug/mL. It is filed as functional. An outline of the steps: as §1
As to `CCN(CC)CCSc1cc(C)nc2c(C)c3nc(C)cc(SCCN(CC)CC)c3cc12`, the minimum inhibitory concentration (MIC) came out at 0.05 mg/L.
The same measure, in the same setting: the same measure for `Cc1cc(OCCN(C(C)C)C(C)C)c2cc3c(OCCN(C(C)C)C(C)C)cc(C)nc3c(C)c2n1`: 0.05 mg/L; for `Cc1cc(OCCN2CCCCC2)c2cc3c(OCCN4CCCCC4)cc(C)nc3c(C)c2n1`: 0.1 mg/L; for `Cc1cc(OCCCN(C)C)c2cc3c(OCCCN(C)C)cc(C)nc3c(C)c2n1`: 0.05 mg/L.
On the same count and under the same terms, to `Cc1cc(OCCN2CCOCC2)c2cc3c(OCCN4CCOCC4)cc(C)nc3c(C)c2n1` belongs 0.05 mg/L; to `Cc1cc(SCCN(C)C)c2cc3c(SCCN(C)C)cc(C)nc3c(C)c2n1`, 0.05 mg/L; to `Cc1cc(SCCn2cccc2)c2cc3c(SCCn4cccc4)cc(C)nc3c(C)c2n1`, 0.025 mg/L.
Still for that read-out and setting: to `Cc1cc(SCCN2CCCCC2)c2cc3c(SCCN4CCCCC4)cc(C)nc3c(C)c2n1` belongs 0.05 mg/L; to `O=C(O)c1cn(C2CC2)c2cc(N3CCNCC3)c(F)cc2c1=O` [CIPROFLOXACIN], 0.025 mg/L; to `CCn1cc(C(=O)O)c(=O)c2cc(F)c(N3CCNCC3)cc21` [NORFLOXACIN], 0.05 mg/L.

The next test has as its system Klebsiella aerogenes. Kind of test: Inhibitory activity against Enterobacter aerogenes-3 istrainn the presence of ciprofloxacin and fluoroquinolone at 64 ug/mL. It is filed as functional. An outline of the steps:
as §2
With `Cc1cc(SCCN(C)C)c2cc3c(SCCN(C)C)cc(C)nc3c(C)c2n1`, the MIC is 8 mg/L.

In another test the test system is Klebsiella aerogenes. The experiment in a line: Inhibitory activity against Enterobacter aerogenes-3 strain in the presence of Norfloxacin and fluoroquinolone at 128 ug/mL. Format: functional. An outline of the steps:
as §2
With `Cc1cc(OCCN2CCCCC2)c2cc3c(OCCN4CCCCC4)cc(C)nc3c(C)c2n1`, the MIC is 128 mg/L.
Still for that read-out and setting: to `Cc1cc(OCCCN(C)C)c2cc3c(OCCCN(C)C)cc(C)nc3c(C)c2n1` belongs 128 mg/L; to `Cc1cc(SCCN(C)C)c2cc3c(SCCN(C)C)cc(C)nc3c(C)c2n1`, 16 mg/L.

The subject of another test is Klebsiella aerogenes. Kind of test: Inhibitory activity against ATCC 13048 strain(Enterobacter aerogenes) in the presence of ciprofloxacin fluoroquinolone at 16 ug/mL. Format: functional. An outline of the steps: as §1
Regarding `CCN(CC)CCSc1cc(C)nc2c(C)c3nc(C)cc(SCCN(CC)CC)c3cc12`, the minimum inhibitory concentration (MIC) was determined as 0.025 mg/L.
The same measure, in the same setting: the same measure for `Cc1cc(OCCN(C(C)C)C(C)C)c2cc3c(OCCN(C(C)C)C(C)C)cc(C)nc3c(C)c2n1`: 0.05 mg/L; for `Cc1cc(OCCN2CCCCC2)c2cc3c(OCCN4CCCCC4)cc(C)nc3c(C)c2n1`: 0.025 mg/L; for `Cc1cc(OCCCN(C)C)c2cc3c(OCCCN(C)C)cc(C)nc3c(C)c2n1`: 0.025 mg/L.
As to `Cc1cc(OCCN(C)C)c2cc3c(OCCN(C)C)cc(C)nc3c(C)c2n1`, the MIC was 0.025 mg/L.
On the same count and under the same terms, the same measure for `Cc1cc(OCCN2CCOCC2)c2cc3c(OCCN4CCOCC4)cc(C)nc3c(C)c2n1`: 0.025 mg/L; for `Cc1cc(SCCN(C)C)c2cc3c(SCCN(C)C)cc(C)nc3c(C)c2n1`: 0.025 mg/L.
The same measure, in the same setting: to `Cc1cc(SCCn2cccc2)c2cc3c(SCCn4cccc4)cc(C)nc3c(C)c2n1` belongs 0.025 mg/L; to `Cc1cc(SCCN2CCCCC2)c2cc3c(SCCN4CCCCC4)cc(C)nc3c(C)c2n1`, 0.025 mg/L.
On the same count and under the same terms, the same measure for `O=C(O)c1cn(C2CC2)c2cc(N3CCNCC3)c(F)cc2c1=O` [CIPROFLOXACIN]: 0.5 mg/L.

In a further test the test system is Klebsiella aerogenes. Kind of test: Inhibitory activity against p9- (derivative of ATCC )13048 strain(Enterobacter aerogenes) in the presence of ciprofloxacin and fluoroquinolone at 16 ug/mL. Format: functional. The method in brief: as §1
For the compound `CCN(CC)CCSc1cc(C)nc2c(C)c3nc(C)cc(SCCN(CC)CC)c3cc12`, the minimum inhibitory concentration (MIC) is 0.5 mg/L.
Same read-out and setting: the same measure for `Cc1cc(OCCN(C(C)C)C(C)C)c2cc3c(OCCN(C(C)C)C(C)C)cc(C)nc3c(C)c2n1`: 0.5 mg/L; for `Cc1cc(OCCN2CCCCC2)c2cc3c(OCCN4CCCCC4)cc(C)nc3c(C)c2n1`: 0.25 mg/L; for `Cc1cc(OCCCN(C)C)c2cc3c(OCCCN(C)C)cc(C)nc3c(C)c2n1`: 0.05 mg/L.
The same measure, in the same setting: to `Cc1cc(OCCN(C)C)c2cc3c(OCCN(C)C)cc(C)nc3c(C)c2n1` belongs 0.25 mg/L.
Regarding `Cc1cc(OCCN2CCOCC2)c2cc3c(OCCN4CCOCC4)cc(C)nc3c(C)c2n1`, the minimum inhibitory concentration (MIC) came out at 0.5 mg/L.
On the same count and under the same terms, to `Cc1cc(SCCN(C)C)c2cc3c(SCCN(C)C)cc(C)nc3c(C)c2n1` belongs 0.25 mg/L.
Still for that read-out and setting: the same measure for `Cc1cc(SCCn2cccc2)c2cc3c(SCCn4cccc4)cc(C)nc3c(C)c2n1`: 0.1 mg/L; for `Cc1cc(SCCN2CCCCC2)c2cc3c(SCCN4CCCCC4)cc(C)nc3c(C)c2n1`: 0.5 mg/L.

The next test has as its system Klebsiella aerogenes. The experiment in a line: Inhibitory activity against Enterobacter aerogenes-3 strain in the presence of Norfloxacin and fluoroquinolone at 64 ug/mL. Format: functional. The method in brief:
as §2
Turning to `Cc1cc(SCCN(C)C)c2cc3c(SCCN(C)C)cc(C)nc3c(C)c2n1`, the MIC came to 64 mg/L.
